Measurements as given in ChEMBL document CHEMBL1132994, “Synthesis and anticonvulsant and neurotoxic properties of substituted N-phenyl derivatives of the phthalimide pharmacophore” (J Med Chem, 2000).
Active and inactive are the calls of the source. The rule behind the calls is not given here.

Experiments:
Mus musculus [1] = experiment: Anticonvulsant activity in mice through seizures induced by maximal electroshock (MES) tests after ip administration at a concentration of 100 mg/kg after 30 min; Inactive; assay type: functional, organism-based; set-up: dose 100 mg/kg
Mus musculus [2] = experiment: Anticonvulsant activity in mice through seizures induced by maximal electroshock (MES) tests after intraperitoneal administration at a concentration of 300 mg/kg after 4 hours; Inactive; assay type: functional, organism-based; set-up: dose 300 mg/kg
Mus musculus [3] = experiment: Neurotoxicity determined by rotarod test after intraperitoneal administration at a concentration of 300 mg/kg after 4 hours; Inactive; assay type: functional, organism-based; set-up: dose 300 mg/kg
Mus musculus [4] = experiment: Anticonvulsant activity in mice through seizures induced by sc pentylenetetrazole (intraperitoneal administration at a concentration of 300 mg/kg after 4 hours; Inactive; assay type: functional, organism-based; set-up: dose 300 mg/kg
Mus musculus [5] = experiment: Anticonvulsant activity in mice through seizures induced by sc pentylenetetrazole (intraperitoneal administration at a concentration of 300 mg/kg after 30 min; Inactive; assay type: functional, organism-based; set-up: dose 300 mg/kg
Mus musculus [6] = experiment: Neurotoxicity by rotarod test after intraperitoneal administration at a concentration of 300 mg/kg after 30 minutes; Inactive; assay type: functional, organism-based; set-up: dose 300 mg/kg
Mus musculus [7] = experiment: Anticonvulsant activity in mice through seizures induced by maximal electroshock (MES) tests after ip administration at a concentration of 100 mg/kg after 30 min; active; assay type: functional, organism-based; set-up: dose 100 mg/kg
Mus musculus [8] = experiment: Anticonvulsant activity in mice through seizures induced by maximal electroshock (MES) tests after ip administration at a concentration of 300 mg/kg after 4 hours; Inactive; assay type: functional, organism-based; set-up: dose 300 mg/kg
Rattus norvegicus [9] = experiment: Anticonvulsant activity was measured in rats through seizures induced by maximal electroshock (MES) tests by oral administration of drug after 30 minutes.; assay type: functional
Procedure, shortened: (§1)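 Rats given a single oral dose of 30 or 50 mg/kg, depending on compound; MES protection scored at 15, 30, 60, 120 and 240 min. Activity graded by fraction of animals protected (0-25%, 25-50%, 50-75%, 75-100%); neurotoxicity monitored at the same time points.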

Rattus norvegicus [10] = experiment: Anticonvulsant activity was measured in rats through seizures induced by maximal electroshock (MES) tests by oral administration of drug after 15 minutes.; assay type: functional; procedure, shortened: as §1
Rattus norvegicus [11] = experiment: Toxicity screening in rats dosed orally with the compound; No toxicity; assay type: organism-based; settings: in vivo, po
Mus musculus [12] = experiment: Neurotoxicity by rotarod test after intraperitoneal administration at a concentration of 300 mg/kg after 30 minutes; active; assay type: functional, organism-based; set-up: dose 300 mg/kg
Rattus norvegicus [13] = experiment: Anticonvulsant activity was measured in rats through seizures induced by maximal electroshock (MES) tests by oral administration of drug after 1 hour.; assay type: functional; procedure, shortened: as §1
Mus musculus [14] = experiment: Anticonvulsant activity in mice through seizures induced by subcutaneous pentylenetetrazole (scPTZ) tests after ip administration at a concentration of 300 mg/kg after 30 min; active; assay type: functional, organism-based; set-up: dose 300 mg/kg
Rattus norvegicus [15] = experiment: Anticonvulsant activity was measured in rats through seizures induced by maximal electroshock (MES) tests by oral administration of drug after 2 hours.; assay type: functional; procedure, shortened: as §1
Mus musculus [16] = experiment: Anticonvulsant activity in mice through seizures induced by sc pentylenetetrazole (intraperitoneal administration at a concentration of 300 mg/kg after 4 hours; active; assay type: functional, organism-based; set-up: dose 300 mg/kg
Mus musculus [17] = experiment: Anticonvulsant activity in mice through seizures induced by maximal electroshock (MES) tests after ip administration at a concentration of 100 mg/kg after 30 min; Active; assay type: functional, organism-based; set-up: dose 100 mg/kg
Mus musculus [18] = experiment: Anticonvulsant activity in mice through seizures induced by maximal electroshock (MES) tests after ip administration at a concentration of 300 mg/kg after 4 hours; Active; assay type: functional, organism-based; set-up: dose 300 mg/kg
Mus musculus [19] = experiment: Anticonvulsant activity in mice through seizures induced by subcutaneous pentylenetetrazole (scPTZ) tests after ip administration at a concentration of 300 mg/kg after 30 min; Active; assay type: functional, organism-based; set-up: dose 300 mg/kg
Mus musculus [20] = experiment: Neurotoxicity by rotarod test after intraperitoneal administration at a concentration of 300 mg/kg after 30 minutes; Active; assay type: functional, organism-based; set-up: dose 300 mg/kg
Mus musculus [21] = experiment: Anticonvulsant activity in mice through seizures induced by subcutaneous pentylenetetrazole (scPTZ) tests after ip administration at a concentration of 300 mg/kg after 4 hours; Active; assay type: functional, organism-based; set-up: dose 300 mg/kg
Mus musculus [22] = experiment: Neurotoxicity by rotarod test after intraperitoneal administration at a concentration of 300 mg/kg after 4 hours; Active; assay type: functional, organism-based; set-up: dose 300 mg/kg
Mus musculus [23] = experiment: Anticonvulsant activity in mice through seizures induced by scpentylenetetrazol (intraperitoneal administration at a concentration of 300 mg/kg after 4 hours; Inactive; assay type: functional, organism-based; set-up: dose 300 mg/kg
Rattus norvegicus [24] = experiment: Anticonvulsant activity was measured in rats through seizures induced by maximal electroshock (MES) tests by oral administration of drug after 4 hours.; assay type: functional; procedure, shortened: as §1
Mus musculus [25] = experiment: Anticonvulsant activity in mice through seizures induced by subcutaneous pentylenetetrazole (scPTZ) tests after ip administration at a concentration of 300 mg/kg after 4 hours; Inactive; assay type: functional, organism-based; set-up: dose 300 mg/kg
Mus musculus [26] = experiment: Anticonvulsant activity in mice through seizures induced by subcutaneous pentylenetetrazole (scPTZ) tests after ip administration at a concentration of 300 mg/kg after 30 min; Inactive; assay type: functional, organism-based; set-up: dose 300 mg/kg
[27] = dose eliciting minimal neurological toxicity in 50% of animals.; assay type: organism-based; settings: rat, in vivo
Rattus norvegicus [28] = experiment: Effective dose required to assure anticonvulsant protection in 50% of rats dosed orally by MES test.; assay type: functional; settings: po
Procedure, shortened: (§2)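 Rats dosed orally; ED50 is the dose giving anticonvulsant protection in 50% of animals in the MES or scPtz test. TD50 is the minimal neurotoxic dose in 50% of animals. Time to peak effect was also determined.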

Rattus norvegicus [29] = experiment: Effective dose required to assure anticonvulsant protection in 50% of rats dosed orally by scPTZ test.; assay type: functional; settings: po; procedure, shortened: as §2
Rattus norvegicus [30] = experiment: Anticonvulsant activity was measured in rats through seizures induced by maximal electroshock (MES) tests by oral administration of drug after 15 minutes; No activity; assay type: functional, organism-based; procedure, shortened: as §1

COc1ccc(N2C(=O)c3ccccc3C2=O)c(OC)c1
Activity (Mus musculus [1]): inactive
Activity (Mus musculus [2]): inactive
Activity (Mus musculus [3]): inactive
Activity (Mus musculus [4]): inactive
Activity (Mus musculus [5]): inactive
Activity (Mus musculus [6]): inactive

Cc1c(N)cccc1N1C(=O)CCC1=O
Activity (Mus musculus [7]): Active
Activity (Mus musculus [3]): inactive
Activity (Mus musculus [4]): inactive
Activity (Mus musculus [8]): inactive
Activity (Mus musculus [5]): inactive
Activity (Mus musculus [6]): inactive

Cc1cccnc1N1C(=O)c2ccccc2C1=O
Activity in animals (Rattus norvegicus [9]): 50%
Activity in animals (Rattus norvegicus [10]): 25%
Activity (Mus musculus [7]): Active
Activity (Mus musculus [3]): inactive
Toxicity (Rattus norvegicus [11]): No toxicity
Activity (Mus musculus [12]): Active
Activity in animals (Rattus norvegicus [13]): 50%
Activity (Mus musculus [4]): inactive
Activity (Mus musculus [14]): Active
Activity in animals (Rattus norvegicus [15]): 50%
Activity (Mus musculus [8]): inactive

COc1ccc(N2C(=O)c3ccccc3C2=O)c(C)c1
Activity (Mus musculus [7]): Active
Activity (Mus musculus [3]): inactive
Activity (Mus musculus [16]): Active
Activity (Mus musculus [14]): Active
Activity (Mus musculus [8]): inactive
Activity (Mus musculus [6]): inactive

Cc1ccc([N+](=O)[O-])cc1N1C(=O)c2ccccc2C1=O
Activity (Mus musculus [17]): Active
Activity (Mus musculus [18]): Active
Activity (Mus musculus [19]): Active
Activity (Mus musculus [20]): Active
Activity (Mus musculus [21]): Active
Activity (Mus musculus [22]): Active

Cc1cccc(C)c1N1C(=O)c2ccccc2C1=O
Activity in animals (Rattus norvegicus [9]): 50%
Activity in animals (Rattus norvegicus [10]): 50%
Activity (Mus musculus [23]): inactive
Activity (Mus musculus [7]): Active
Activity (Mus musculus [3]): inactive
Toxicity (Rattus norvegicus [11]): No toxicity
Activity in animals (Rattus norvegicus [15]): 25%
Activity in animals (Rattus norvegicus [24]): 50%
Activity (Mus musculus [8]): inactive
Activity (Mus musculus [5]): inactive
Activity (Mus musculus [6]): inactive

Cc1c(C(=O)O)cccc1N1C(=O)c2ccccc2C1=O
Activity (Mus musculus [25]): inactive
Activity (Mus musculus [1]): inactive
Activity (Mus musculus [26]): inactive
Activity (Mus musculus [3]): inactive
Activity (Mus musculus [8]): inactive
Activity (Mus musculus [6]): inactive

Cc1cccc(N)c1N1C(=O)c2ccccc2C1=O
Activity (Mus musculus [25]): inactive
Activity (Mus musculus [17]): Active
Activity (Mus musculus [26]): inactive
Activity (Mus musculus [3]): inactive
TD50 [27]: > 500 mg/kg
Toxicity (Rattus norvegicus [11]): No toxicity
ED50 (Rattus norvegicus [28]): 28.3 mg/kg
Activity in animals (Rattus norvegicus [13]): 75%
ED50 (Rattus norvegicus [29]): > 250 mg/kg
Activity in animals (Rattus norvegicus [15]): 25%
Activity (Mus musculus [18]): Active
Activity in animals (Rattus norvegicus [30]): No activity
Activity in animals (Rattus norvegicus [24]): 25%
Activity (Mus musculus [20]): Active

Cc1ccc(N)cc1N1C(=O)c2ccccc2C1=O
Activity (Mus musculus [25]): inactive
Activity (Mus musculus [17]): Active
Activity (Mus musculus [3]): inactive
Activity (Mus musculus [8]): inactive
Activity (Mus musculus [5]): inactive
Activity (Mus musculus [6]): inactive
